The structures appear in SMILES notation. Values joined by “and” are separate entries in the source; they are usually repeats but may differ in a detail not shown here. Equal values may be shown once.

Data on five compounds can be found in ChEMBL document CHEMBL1143027, “An efficient synthesis of 3-fluoro-5-thio-xylofuranosyl nucleosides of thymine, uracil, and 5-fluorouracil as potential antitumor or/and antiviral agents” (Bioorg Med Chem, 2007).

Data set [1] deals with Rotavirus. Put plainly: Antiviral activity against rotavirus RF in human Caco-2 cells after neutralization of virus in solution pre-incubated with compound for 12 hrs before infection. The format is functional, organism-based. The gist of the method:
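Rotavirus RF (grown on Caco-2 with trypsin, 1.5 TCID50/mL, 100 µL per well) pre-incubated 12 h with 3-fold compound dilutions (initial 0.5 mg/mL) in trypsin-containing DMEM, then added to Caco-2 monolayers at 37 °C, 5% CO2. Infected treated wells (n=6) compared with virus-only wells (n=6). IC50 read from the concentration–effect curve.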

A short description of data set [2]: Selectivity index, Ratio of CC50 for human Caco-2 cells to IC50 for rotavirus RF in human Caco2 cells after neutralization of virus in solution before infection. Format: functional. The procedure, abridged:
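Ratio of Caco-2 CC50 (72 h crystal violet assay) to rotavirus IC50 from the 12 h pre-attachment neutralization assay.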

In data set [3] the test system is Rotavirus. As to the kind of experiment: Antiviral activity against rotavirus RF infected human Caco-2 cells following viral attachment after 72 hrs. Format: functional, organism-based. The conditions noted are these: Caco-2, 72 h. The gist of the method:
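Washed Caco-2 monolayers exposed to rotavirus RF (1.5 TCID50/mL) for 1 h at 37 °C, 5% CO2 to allow attachment. Unbound virus washed off with plain DMEM, then 3-fold compound dilutions (initial 0.5 mg/mL) added at once. Infected wells (n=6) compared with virus-only controls (n=6). IC50 read from the curve.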

Data set [4] can be described thus: Selectivity index, Ratio of CC50 for human Caco-2 cells to IC50 for rotavirus RF infected human Caco2 cells after viral attachment. Format: functional. The gist of the method:
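Ratio of Caco-2 CC50 (72 h crystal violet assay) to rotavirus IC50 from the post-attachment infectivity assay.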

Data set [5] in a line: Cytotoxicity against human H4 cells after 72 hrs. The format is cell-based. The procedure, abridged: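 H4 human fetal small intestine cells grown in DMEM with 5% fetal calf serum and L-glutamine (2 mmol/L). Cells were exposed to 3-fold serial dilutions starting at 0.5 mg/mL (DMSO stock, final DMSO <0.1%) at 37 °C for 72 h. Treated (n = 2) vs control (n = 24) wells; CC50 from concentration–effect curve.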

The subject of data set [6] is Caco-2. Put plainly: Cytotoxicity against human Caco-2 cells after 72 hrs. As to conditions: Caco-2, 72 h. The format is functional. The gist of the method:
(§1)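 Cells grown in DMEM with 5% FCS and L-glutamine, then seeded in 96-well plates. Treated with 3-fold serial dilutions (initial 0.5 mg/mL; DMSO stocks, final DMSO <0.1%) for 72 h at 37 °C. Treated wells (n=2) compared with controls (n=24). CC50 read from the concentration–effect curve.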

Data set [7] is described as follows: Cytotoxicity against human skin melanoma cells after 72 hrs. Format: functional. As to conditions: Melanoma cell. The procedure, abridged: as §1
Data set [8] concerns MCF7. Put plainly: Cytotoxicity against human MCF7 cells after 72 hrs. The format is functional. The conditions noted are these: MCF7, 72 h. The procedure, abridged: as §1
Data set [9] has as its system H4. Put plainly: Selectivity index, Ratio of CC50 for human H4 cells to CC50 for human Caco-2 cells. Format: functional. The gist of the method:
(§2)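 Tumor selectivity index: CC50 on normal fetal intestinal H4 cells divided by CC50 on the named tumor line, both from the 72 h crystal violet cytotoxicity assay.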

Data set [10] has as its system H4. As to the kind of experiment: Selectivity index, Ratio of CC50 for human H4 cells to CC50 for human skin melanoma cells. Format: functional. The gist of the method:
as §2

Data set [11] has as its system MCF7. Put plainly: Selectivity index, Ratio of CC50 for human H4 cells to CC50 for human MCF7 cells. The format is functional. The gist of the method:
as §2

The subject of data set [12] is Caco-2. Put plainly: Growth inhibition of human Caco-2 cells after 10 days. The format is functional, cell-based. The conditions noted are these: Caco-2, 240 h. The procedure, abridged: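 Caco-2 cells seeded at 10 cells/well in DMEM/10% FBS with 3-fold compound dilutions (initial 0.5 mg/mL), six wells per series. Incubated 10 days at 37 °C in a humidified incubator, then colonies counted. Colony number in treated wells (n=2) compared with controls (n=24). IC50 read from the concentration–effect curve.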

On to `CC(=O)O[C@@H]1[C@@H](F)[C@@H](CSC(C)=O)O[C@H]1n1cc(C)c(=O)[nH]c1=O`, for which the half-inhibitory concentration (IC50) is 2 µg/mL and 5.55 µM with Rotavirus [1]; 16.6 µM and 6 µg/mL in the data set with Rotavirus [3]; 1.9 µM in the data set on Caco-2 [12]. Also, the “Ratio CC50/IC50” value is reported as 10 in [2] and 3.33 in data set [4]. The compound also displayed a CC50 at 72 h in data set [5] of 139 µM. The CC50 with Caco-2 [6] was found to be 55.5 µM; in data set [7], 278 µM; in the data set on MCF7 [8], 278 µM. For the same compound, the Selectivity index with H4 [9] came to 2.5; with H4 [10], 0.5; with MCF7 [11] it was 0.5.
As for `CC(=O)O[C@@H]1[C@@H](F)[C@@H](CSC(C)=O)O[C@H]1n1cc(F)c(=O)[nH]c1=O`, the IC50 in the data set with Rotavirus [1] was 6 µg/mL and 16.5 µM; in the data set with Rotavirus [3] it was 16.5 µM and 6 µg/mL; in the data set with Caco-2 [12], 16.5 µM. In addition, the “Ratio CC50/IC50” value in data set [2] and in [4] was 3.33 each time. Moreover, in [5], it took 1370 µM to reach half-maximal cytotoxicity (CC50 at 72 h). Moreover, the CC50 is 54.9 µM in the data set with Caco-2 [6], 16.5 µM in data set [7] and 1370 µM in the data set with MCF7 [8]. Also, the Selectivity index was found to be 25 with H4 [9], 83.2 in the data set on H4 [10] and 1 in the data set with MCF7 [11].
With `CC(=O)O[C@@H]1[C@@H](F)[C@@H](CSC(C)=O)O[C@H]1n1ccc(=O)[nH]c1=O`, the IC50 was 6 µg/mL and 17.3 µM with Rotavirus [1]; 17.3 µM and 6 µg/mL in the data set on Rotavirus [3]; 5.8 µM in the data set on Caco-2 [12]. The “Ratio CC50/IC50” value in [2] and in [4] was 3.33 in each case. Also, the CC50 at 72 h in data set [5] was found to be 1440 µM. Also, the CC50 worked out at 57.8 µM in the data set on Caco-2 [6], 17.3 µM in data set [7] and 289 µM in the data set with MCF7 [8]. The Selectivity index was determined as 25 with H4 [9], 83.5 in the data set on H4 [10] and 5 with MCF7 [11].
On to `O=c1[nH]cc(F)c(=O)[nH]1` [FLUOROURACIL], for which the half-maximal cytotoxic concentration (CC50) at 72 h in data set [5] was 3840 µM. Also, the figures for the cytotoxic concentration (CC50) (with Caco-2 [6]; in [7]; with MCF7 [8]) were 384 µM, 46.1 µM and 769 µM, respectively. The results for the Selectivity index in the data set with H4 [9], with H4 [10] and in the data set on MCF7 [11] were 10, 83.4 and 5, respectively. The same compound yielded an IC50 in the data set with Caco-2 [12] of 1.5 µM.
For the compound `Cc1cn([C@H]2C[C@H](N=[N+]=[N-])[C@@H](CO)O2)c(=O)[nH]c1=O` [ZIDOVUDINE], the concentration for half-maximal inhibition (IC50) with Rotavirus [1] was 20 µg/mL and 74.8 µM; in the data set with Rotavirus [3], 22.4 µM and 6 µg/mL. The “Ratio CC50/IC50” value came to 0.75 in data set [2] and 2.5 in data set [4].

Usually IC50 stands for the midpoint of a concentration-inhibition curve. One may read the CC50 as the concentration at which the toxic effect on the cells reaches its halfway point. A high value points to lower toxicity to the cells.
